Source: PubChem (several laboratories)
Only some compounds are listed: those with a hit (about 4.2% of all), similar ones and a draw of the others.
Hep lipid drop = hepatic lipid droplet formation modulation. hit rate 0.4% among 240,000. AML12 mouse hepatocytes, oleate lipid droplets, BODIPY imaging. inhibition, % at 6.5 µM;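 active = lipid droplet intensity inhibited by at least 50%, with more than 500 cells counted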
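Assay system: AML12 hepatocytes (mouse); Probe or stimulus: oleic acid at 100 µM to induce lipid droplet formation; Dosing: compound at 6.5 µM only; Schedule: compound with oleate, overnight; Detection: fluorescence imaging, 20x objective, two fields per well; Measure: % inhibition of lipid droplet signal.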
CHOP UPR activ = apoptotic UPR (CHOP) activation. CHO-CHOP luciferase reporter, luminescence; percent of tunicamycin response over DMSO baseline. AID 449763. activation, % at 10 µM. hit rate 0.34% among 330,000;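 active = at 10 µM dose, activation of 40% or more, normalized to positive control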
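System: CHO-CHOP luciferase reporter cell line; amount: 500 cells/well; buffer or medium: F12 medium containing 10% fetal bovine serum; incubation: 6 h compound exposure at 37 °C after overnight seeding; measured by: luciferase luminescence after 10 min with Steady-Glo reagent; evaluation: % reporter activation, DMSO baseline versus tunicamycin full activation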
ANO1 block = mouse TMEM16A channel inhibition, primary screen; Q8BHY3; HEK293 TMEM16A/YFP iodide influx fluorescence, ionomycin; normalized B-score (activity score, 25-100; higher = stronger inhibition) at 10 µM; hit rate 1.2% among 310,000;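 active = ratio plate-corrected score three or more library SD toward inhibition, starting fluorescence score within five deviations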;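 also: score derived from kinetic fluorescence span divided by baseline fluorescence per well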
Target sequence (Q8BHY3 whole entry, looked up): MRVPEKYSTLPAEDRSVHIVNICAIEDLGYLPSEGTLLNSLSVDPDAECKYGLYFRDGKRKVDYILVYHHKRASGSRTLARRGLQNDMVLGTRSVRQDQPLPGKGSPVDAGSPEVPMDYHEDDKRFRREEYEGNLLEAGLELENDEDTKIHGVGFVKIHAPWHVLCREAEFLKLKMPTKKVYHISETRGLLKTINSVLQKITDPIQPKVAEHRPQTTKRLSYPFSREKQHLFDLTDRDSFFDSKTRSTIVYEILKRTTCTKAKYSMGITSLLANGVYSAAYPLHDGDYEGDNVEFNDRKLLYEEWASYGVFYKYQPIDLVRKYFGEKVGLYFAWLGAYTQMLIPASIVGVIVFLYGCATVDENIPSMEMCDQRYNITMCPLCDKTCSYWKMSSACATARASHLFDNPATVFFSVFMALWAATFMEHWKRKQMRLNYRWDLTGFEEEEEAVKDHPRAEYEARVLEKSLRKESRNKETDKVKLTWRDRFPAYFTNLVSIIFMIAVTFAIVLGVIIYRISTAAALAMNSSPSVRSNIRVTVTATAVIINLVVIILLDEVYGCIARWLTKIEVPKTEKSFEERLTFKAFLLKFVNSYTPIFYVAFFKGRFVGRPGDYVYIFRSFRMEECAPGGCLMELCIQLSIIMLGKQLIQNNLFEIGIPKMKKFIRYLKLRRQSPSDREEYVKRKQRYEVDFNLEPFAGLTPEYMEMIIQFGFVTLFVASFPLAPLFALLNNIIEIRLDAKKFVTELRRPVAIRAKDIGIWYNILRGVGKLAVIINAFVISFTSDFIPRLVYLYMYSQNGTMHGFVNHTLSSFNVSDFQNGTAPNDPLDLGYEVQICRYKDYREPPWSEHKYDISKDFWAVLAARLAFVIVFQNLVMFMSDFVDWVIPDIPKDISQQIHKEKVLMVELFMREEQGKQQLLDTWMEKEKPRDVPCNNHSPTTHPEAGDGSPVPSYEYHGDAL
CHOP inhibitor = CHOP inhibition in unfolded protein response; CHO-K1 CHOP-promoter luciferase, tunicamycin-induced, 15-18 h; inhibition, % at 10 µM; hit rate 3.8% among 220,000;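 active = compounds that reduced the stress-induced luciferase reporter signal by more than about 70% of percent inhibition, limit read from the data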
TMEM16A act = mouse TMEM16A channel activation, primary screen; Q8BHY3; HEK293 TMEM16A/YFP-H148Q/I152L, iodide quench fluorescence; active compounds read low; B-score at 10 µM; hit rate 0.3% among 340,000; AID 623877;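 active = fluorescence-ratio B-score plate-corrected deviation score at least 3 library SD below zero, with starting fluorescence score within 5 deviations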;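 also: channel opened by trigger with iodide after compound preincubation; score built on the fluorescence ratio of max minus min over baseline; more negative score means more quench and so TMEM16A activation or potentiation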
XBP1 UPR activ = activators of adaptive arm of unfolded protein response (XBP1); AID 463104; CHO-XBP1 luciferase reporter, IRE1-XBP1 UPR activation, luminescence; percent of tunicamycin response, DMSO as zero; hit rate 0.33% among 330,000; activation, % at 20 µM;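 active = versus positive control, 20 µM dose yields 30% or more activation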
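Material: CHO cell line with stable XBP1 luciferase reporter; buffer or medium: F12 medium containing 10% fetal bovine serum; compound: single point, 20 µM final compound, 1% DMSO; incubation: 6 h treatment, 37 °C; measured by: glow luminescence from Steady-Glo reagent; evaluation: activation, % of tunicamycin; control set: tunicamycin high, DMSO low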
Large screens that a line does not name were inactive.

O=C(Nc1cccc(Cl)c1)N1CCN2C(=O)c3ccccc3C12c1ccccc1 (centres undefined)	ANO1 block 25 (no result: Hep lipid drop)
CCC(CC)c1nc(C(N)=O)c2[nH]c(=O)n(-c3ccc(OC)c(OC)c3)c2n1	none (no result: CHOP inhibitor)
CC1CC(NC(=O)c2c(O)nc3sccn3c2=O)CC(C)(C)C1 (centres undefined)	none (no result: Hep lipid drop, CHOP inhibitor)
C=CCN1C(=O)CSC1=Nc1ccc(NC(C)=O)cc1	none (no result: CHOP inhibitor)
CC(C)n1c(NCCc2ccccc2)nc2c1c(=O)n(C)c(=O)n2C	CHOP inhibitor 75
CCOC(=O)c1ccc(NC(=S)N2CCSC2c2ccc(OC)cc2)cc1 (centres undefined)	none
O=C(c1ccc(COc2ccccc2Br)o1)N1N=C(C(F)F)CC1(O)C(F)F (centres undefined)	CHOP inhibitor 89
CSc1ccc(S(=O)(=O)NCc2ccccc2Cl)cc1	none
CCC1(c2ccc(F)cc2)NC(=O)N(CC(=O)Nc2cc(C)on2)C1=O (centres undefined)	TMEM16A act -39 (no result: Hep lipid drop, ANO1 block, CHOP inhibitor)
Oc1c(-c2cc(-c3ccco3)[nH]n2)ccc2ccccc12	CHOP inhibitor 75
CCCOc1ncnc2c1[nH]c1ccc(OC)cc12	none
C1=C(c2ccccc2)N2CCN=C2S1	CHOP inhibitor 86.4
O=C(CCc1ccccc1)N/N=C/c1cc(Br)ccc1O	CHOP inhibitor 76
Cc1sc2nc(-c3ccc(Br)cc3)oc(=O)c2c1C	none (no result: CHOP inhibitor)
Cn1c(/C(C#N)=C(\O)c2ccccc2Cl)nc2ccccc21	none (no result: Hep lipid drop, CHOP inhibitor)
COc1ccc(-n2nc(C(=O)NCC(=O)NCc3ccccc3OC)c3ccccc3c2=O)c(OC)c1	none
N#C/C(=N\Nc1ccccc1)C(N)=S	TMEM16A act -16
COc1cc(/C=C/C(=O)Nc2nnc(CC(C)C)s2)cc(OC)c1OC	CHOP inhibitor 90
Cc1ccc(-c2ccc(=O)[nH]n2)cc1	none
COC(=O)c1cccc(NC(=S)Nc2ccc(Cl)c(Cl)c2)c1	ANO1 block 100
Cc1ccc(C2CC(=O)C=C(O)C2)cc1 (centres undefined)	ANO1 block 100
Cc1cc(C)n2c(SCC(=O)Nc3cccc(S(N)(=O)=O)c3)nnc2n1	none (no result: Hep lipid drop, ANO1 block, CHOP inhibitor)
O=C(COc1ccccc1Cc1ccccc1)Nc1cccnc1	none (no result: Hep lipid drop, ANO1 block, CHOP inhibitor)
COCCNC(=S)N(CCc1c(C)[nH]c2ccc(OC)cc12)Cc1cccnc1	none (no result: Hep lipid drop, CHOP inhibitor, TMEM16A act)
COc1ccccc1-c1cc2nc(C)c(CCC(=O)NCc3ccc(F)cc3)c(C)n2n1	none
COc1cc(/C=C2/NC(=O)NC2=O)cc(Br)c1OCc1ccccc1	CHOP inhibitor 94
CN(CC(=O)Nc1cccc(F)c1)CC(=O)Nc1cc(S(=O)(=O)N2CCOCC2)ccc1Cl	none (no result: Hep lipid drop, ANO1 block, CHOP inhibitor)
COC(=O)c1ccc(COc2cccc(C)c2C)cc1	none
Cc1cc(C)cc(NC(=O)C[n+]2ccccc2)c1	none (no result: CHOP inhibitor)
CC(C)NS(=O)(=O)c1ccc(OCC(=O)N2CCc3ccccc3C2)cc1	CHOP inhibitor 74
Brc1ccc(N/N=C(/N=Nc2nn[nH]n2)c2ccccc2)cc1	CHOP inhibitor 71
CN(CCOc1ccc(Cl)cc1)C(=O)Cc1ccc(S(=O)(=O)N2CCOCC2)s1	none (no result: Hep lipid drop, ANO1 block, CHOP inhibitor)
C=C(C)C1CC=C(C)/C(=N/NC(=O)COc2ccc(C)cc2)C1 (centres undefined)	CHOP inhibitor 70
CNC(=O)C1CC(=O)N(c2ccc(OCC(=O)Nc3ccccc3)cc2)C1 (centres undefined)	none (no result: Hep lipid drop, CHOP UPR activ, ANO1 block, CHOP inhibitor, XBP1 UPR activ)
Cc1ccc(-c2cc3nc(-c4ccc(Br)cc4)cc(N)n3n2)cc1	none
Cc1nn(-c2cc(C(F)(F)F)ccc2Cl)c2nc(C(Cl)(Cl)Cl)[nH]c(=O)c12	ANO1 block 100
COc1ccc(N(C(=O)Nc2ccc(Cl)cc2)C2=NCCC2)cc1	ANO1 block 25
CCN(CC)c1ccc2c(Cl)cc(=O)oc2c1	CHOP inhibitor 93.8 (no result: Hep lipid drop, TMEM16A act)
COC(=O)c1nc2n(n1)C(c1cc(OC)ccc1OC)C(C(=O)OC1CCCCC1)=C(C)N2 (centres undefined)	CHOP inhibitor 80 (no result: Hep lipid drop)
CN(C)C(CNC(=O)c1cccc(S(=O)(=O)N2CCN(c3ccc(F)cc3)CC2)c1)c1ccccc1 (centres undefined)	none (no result: Hep lipid drop, CHOP UPR activ, ANO1 block, CHOP inhibitor, XBP1 UPR activ)
Cc1ccc(NC(=S)Nc2ccc(OC(F)F)c(Cl)c2)cc1Cl	CHOP inhibitor 90.7 (no result: CHOP UPR activ, XBP1 UPR activ)
